The target in experiment [1] is Mu-type opioid receptor (Rattus norvegicus) (UniProt P33535). The experiment in a line: (§1) Activity at rat mu opioid receptor expressed in CHO cells by [35S]GTPgammaS binding assay. It counts as functional, cell-based. A digest of the protocol:
(§2)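 Receptors expressed in CHO cells; agonist-stimulated GTP-γ-S binding reported as net total bound/basal binding × 100. Log EC50 from nonlinear regression of at least two independent experiments.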
Background: GTPγS resists hydrolysis and so accumulates on activated G proteins.

The target of experiment [2] is T1, Delta-type opioid receptor (Homo sapiens, UniProt P41143). The experiment in a line: Activity at human delta opioid receptor expressed in CHO cells by [35S]GTP-gamma-S binding assay. In kind it is functional, cell-based. Particulars: for Log IC50: cho. The gist of the method:
as §2

For experiment [3], the target named is T1, Delta-type opioid receptor. The experiment in a line: Displacement of [3H]DPDPE from human delta opioid receptor expressed in HN9.10 cells. In kind it is cell-based. On the technique in general: In a radioligand displacement assay an active substance lowers the binding of a labelled ligand.
The target in experiment [4] is T2, Mu-type opioid receptor (Rattus norvegicus, UniProt P33535). Described as §1. It counts as functional, cell-based. The gist of the method:
as §2

Experiment [5] concerns the target T3, Gastrin/cholecystokinin type B receptor (Homo sapiens, UniProt P32239).
T3 sequence (P32239 whole entry): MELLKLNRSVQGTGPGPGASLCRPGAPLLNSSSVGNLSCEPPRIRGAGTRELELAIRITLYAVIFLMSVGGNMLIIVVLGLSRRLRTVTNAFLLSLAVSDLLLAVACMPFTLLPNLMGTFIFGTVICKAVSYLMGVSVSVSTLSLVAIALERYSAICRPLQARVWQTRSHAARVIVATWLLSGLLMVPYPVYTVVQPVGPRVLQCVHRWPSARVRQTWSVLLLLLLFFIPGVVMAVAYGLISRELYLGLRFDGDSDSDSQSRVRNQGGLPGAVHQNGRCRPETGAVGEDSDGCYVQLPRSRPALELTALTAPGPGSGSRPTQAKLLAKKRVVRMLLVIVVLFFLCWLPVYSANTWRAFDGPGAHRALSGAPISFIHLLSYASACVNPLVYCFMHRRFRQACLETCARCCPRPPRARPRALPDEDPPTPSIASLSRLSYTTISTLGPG
The experiment is described as follows: Displacement of [125I]CCK8-SO3 from human CCK2 receptor expressed in HEK293 cells. In kind it is cell-based.

Experiment [6] concerns the target T2, Mu-type opioid receptor. The experiment in a line: Displacement of [3H]DAMGO from rat mu opioid receptor expressed in HN9.10 cells. It counts as cell-based.
Experiment [7] concerns the target T4, Cholecystokinin receptor type A (Homo sapiens, UniProt P32238).
T4 sequence (P32238 whole entry): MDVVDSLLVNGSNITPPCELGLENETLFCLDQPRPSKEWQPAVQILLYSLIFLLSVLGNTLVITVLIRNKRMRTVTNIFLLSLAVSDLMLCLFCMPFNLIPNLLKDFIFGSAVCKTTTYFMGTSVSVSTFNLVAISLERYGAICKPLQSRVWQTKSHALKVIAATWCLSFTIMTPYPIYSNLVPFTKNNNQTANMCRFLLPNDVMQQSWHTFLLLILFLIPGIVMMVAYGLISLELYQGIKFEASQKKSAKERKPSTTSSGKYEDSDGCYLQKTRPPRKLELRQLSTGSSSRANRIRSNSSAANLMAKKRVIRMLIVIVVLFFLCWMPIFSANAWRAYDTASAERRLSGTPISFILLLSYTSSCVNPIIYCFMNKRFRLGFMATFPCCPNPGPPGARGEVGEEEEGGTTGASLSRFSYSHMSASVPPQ
The experiment in a line: Displacement of [125I]CCK8-SO3 from human CCK1 receptor expressed in HEK293 cells. It counts as cell-based.

For experiment [8], the target named is Mu-type opioid receptor (Cavia porcellus, UniProt P97266). The experiment in a line: Activity at mu opioid receptor assessed as contraction of electrically-stimulated Hartley guinea pig ileum. In kind it is functional, tissue-based. The gist of the method:
(§3)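 Electrically stimulated isolated tissue; value is concentration giving 50% inhibition of muscle contraction.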

Experiment [9] has as its target Delta-type opioid receptor (Mus musculus, UniProt P32300). The experiment in a line: Activity at delta opioid receptor in ICR mouse by MVD assay. It counts as functional, tissue-based. A digest of the protocol:
as §3

The target of experiment [10] is T3, Gastrin/cholecystokinin type B receptor. The experiment is described as follows: Activity at human CCK2 receptor expressed in HEK293 cells assessed as level of [3H]inositol produced relative to control. It counts as functional, cell-based.

T1 sequence (P41143 whole entry): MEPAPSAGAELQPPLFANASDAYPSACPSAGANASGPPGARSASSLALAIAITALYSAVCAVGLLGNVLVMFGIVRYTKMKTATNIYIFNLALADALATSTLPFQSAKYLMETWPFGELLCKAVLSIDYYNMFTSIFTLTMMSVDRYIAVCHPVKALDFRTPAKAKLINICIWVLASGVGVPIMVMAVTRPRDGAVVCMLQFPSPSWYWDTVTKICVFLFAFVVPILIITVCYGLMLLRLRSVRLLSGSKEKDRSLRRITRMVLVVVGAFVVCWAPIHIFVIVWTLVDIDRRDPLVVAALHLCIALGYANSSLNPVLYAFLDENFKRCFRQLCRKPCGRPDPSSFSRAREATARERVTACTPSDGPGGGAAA
T2 sequence (P33535 whole entry): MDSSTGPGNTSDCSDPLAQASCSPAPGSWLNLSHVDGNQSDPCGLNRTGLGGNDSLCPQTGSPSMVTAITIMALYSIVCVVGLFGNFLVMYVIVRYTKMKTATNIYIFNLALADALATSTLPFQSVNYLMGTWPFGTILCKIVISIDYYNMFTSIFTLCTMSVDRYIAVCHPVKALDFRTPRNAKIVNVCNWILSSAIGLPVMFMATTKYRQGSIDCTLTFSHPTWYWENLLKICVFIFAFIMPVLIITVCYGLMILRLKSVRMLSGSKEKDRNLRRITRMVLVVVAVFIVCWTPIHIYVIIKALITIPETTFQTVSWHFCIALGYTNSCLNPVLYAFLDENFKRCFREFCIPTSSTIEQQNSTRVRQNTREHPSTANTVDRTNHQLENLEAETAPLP
Sequence of Mu-type opioid receptor (Rattus norvegicus) (P33535 whole entry): as above
Sequence of Delta-type opioid receptor (Mus musculus, UniProt P32300) (P32300 whole entry): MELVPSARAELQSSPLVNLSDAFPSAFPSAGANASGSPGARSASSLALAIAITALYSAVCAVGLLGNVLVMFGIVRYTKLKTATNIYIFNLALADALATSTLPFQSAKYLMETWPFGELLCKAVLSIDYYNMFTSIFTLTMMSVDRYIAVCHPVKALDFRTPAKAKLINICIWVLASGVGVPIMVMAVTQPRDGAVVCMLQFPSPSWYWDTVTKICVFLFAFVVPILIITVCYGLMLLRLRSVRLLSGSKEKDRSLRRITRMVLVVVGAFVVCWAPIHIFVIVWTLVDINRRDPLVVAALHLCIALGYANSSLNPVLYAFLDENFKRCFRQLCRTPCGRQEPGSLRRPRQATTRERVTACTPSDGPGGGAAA
Sequence of Mu-type opioid receptor (Cavia porcellus, UniProt P97266) (P97266 whole entry): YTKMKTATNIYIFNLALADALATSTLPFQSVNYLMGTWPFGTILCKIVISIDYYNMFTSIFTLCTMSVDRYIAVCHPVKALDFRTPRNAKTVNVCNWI

Turning to `CCCC[C@H](NC(=O)[C@H](N)Cc1cc2ccccc2[nH]1)C(=O)N[C@@H](CC(=O)O)C(=O)N[C@@H](Cc1ccccc1)C(=O)NNC(=O)[C@H](Cc1ccccc1)NC(=O)CNC(=O)[C@@H](C)NC(=O)[C@@H](N)Cc1ccc(O)cc1`, the Emax (usually the size of the effect at its maximum, as opposed to the concentration needed) in experiment [1] was 82%; in [2] it was 64%.
For the molecule `CCCC[C@@H](NC(=O)[C@@H](CC(=O)O)NC(=O)[C@@H](Cc1ccccc1)NC(=O)OC(C)(C)C)C(=O)N[C@@H](Cc1cc2ccccc2[nH]1)C(=O)NNC(=O)[C@H](Cc1ccccc1)NC(=O)CNC(=O)[C@@H](C)NC(=O)[C@@H](N)Cc1ccc(O)cc1`, the IC50 – broadly, the point on the concentration scale where inhibition reaches its midpoint – in experiment [3] was 9.12 nM; in [5], 1100 nM; on Mu-type opioid receptor [6], 132 nM; in [7], 132 nM; in experiment [2], 12.3 nM; on Mu-type opioid receptor [8], 530 nM. The molecule also displayed a half-maximal inhibitory concentration (IC50) in experiment [9] of 18 nM. Further, the Ki (in general, the dissociation constant of the complex between target and ligand, obtained from inhibition or displacement) in [3] turned out to be 3.9 nM; in [5] it was 1100 nM; at Mu-type opioid receptor [6], 56 nM; in [7], 130 nM. The molecule further showed a log EC50 at Mu-type opioid receptor [4] of -6.76. The Emax in experiment [1] stood at 71%; in [2], 99%. In experiment [2], the EC50 (commonly the midpoint of the concentration-response curve) is 13 nM.
Turning to `CCCC[C@H](NC(=O)[C@@H](Cc1cc2ccccc2[nH]1)NC(=O)OC(C)(C)C)C(=O)N[C@@H](CC(=O)O)C(=O)N[C@@H](Cc1ccccc1)C(=O)NNC(=O)[C@H](Cc1ccccc1)NC(=O)CNC(=O)[C@@H](C)NC(=O)[C@@H](N)Cc1ccc(O)cc1`, the values for the Emax in experiment [1] and in experiment [2] were 170% and 100%, respectively.
For the molecule `CCCC[C@H](NC(=O)[C@H](N)Cc1c[nH]c2ccccc12)C(=O)N[C@@H](CC(=O)O)C(=O)N[C@@H](Cc1ccccc1)C(=O)NNC(=O)[C@H](Cc1ccccc1)NC(=O)CNC(=O)[C@@H](C)NC(=O)[C@@H](N)Cc1ccc(O)cc1`, the EC50 in experiment [10] came to 4.6 nM; at Mu-type opioid receptor [4] (cho), 96 nM. Also, the “Log IC50” value was -8.34 in experiment [10], -8.02 on Mu-type opioid receptor [4] (cho) and -8.02 in [2]. The same molecule yielded a Ki at Mu-type opioid receptor [6] of 0.5 nM.
For the molecule `CCCC[C@H](NC(=O)[C@@H](Cc1c[nH]c2ccccc12)NC(=O)OC(C)(C)C)C(=O)N[C@@H](CC(=O)O)C(=O)N[C@@H](Cc1ccccc1)C(=O)NNC(=O)[C@H](Cc1ccccc1)NC(=O)CNC(=O)[C@@H](C)NC(=O)[C@@H](N)Cc1ccc(O)cc1`, in experiment [10], the EC50 stood at 16 nM. In addition, the “Log IC50” value in [10] was -7.8; at Mu-type opioid receptor [4] (cho), -6.69; in [2], -7.13.
Turning to `CCCC[C@@H](NC(=O)[C@H](Cc1cc2ccccc2[nH]1)NC(=O)OC(C)(C)C)C(=O)N[C@H](CC(=O)O)C(=O)N[C@H](Cc1ccccc1)C(=O)NNC(=O)[C@H](Cc1ccccc1)NC(=O)CNC(=O)[C@@H](C)NC(=O)[C@@H](N)Cc1ccc(O)cc1`, the IC50 in experiment [3] is 16.2 nM; at Mu-type opioid receptor [6] it was 79.4 nM; in [2], 8.32 nM; on Mu-type opioid receptor [8] it was 210 nM; in [9], 31 nM. Moreover, the Ki in experiment [3] was 6.9 nM; in [5], above 10000 nM; at Mu-type opioid receptor [6], 34 nM; in experiment [7], 8300 nM. For the same molecule, the EC50 at Mu-type opioid receptor [4] is 1.3 nM; in experiment [2], 8.4 nM. For the same molecule, the log EC50 at Mu-type opioid receptor [4] is -8.9. Further, the Emax in [1] worked out at 106%; in [2] it was 93%.
